NF-kB expr up – compounds increasing NF-kB expression in human neuronal cells | NF-kB reporter expression; stronger effect = higher value | fold change at 12.5 µM | 1.6% of 190,000 active | AID 1239; in the data active = fold change above about 3.3
STAT1 activator – activators of IFN-gamma induced STAT1 signaling | NIH 3T3 STAT1-luciferase reporter, luminescence; 100% = IFN-gamma alone, no compound | activation (% of control), % at 5.5 µM | 2.6% of 200,000 active | AID 932;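 active = activation above the screen-wide mean activation plus 3 SD, cut at about 130% in these data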;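 note: raw ratio to IFN-gamma control signal so 100% means no change and 0% no light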
FLuc act counter – affects firefly luciferase, flagging false hits in luciferase stimulation screens. P08659. ATPlite luciferase biochemical, luminescence, 10 min; 0 = ATP-free wells, 1 = DMSO control. activation factor at 10 µM. 200,000 tested, under 10 active. AID 1027;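 active = luciferase activation factor, scaled between plate controls, of at least 2 with compound at 10 µM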
Target sequence (P08659 whole entry, looked up): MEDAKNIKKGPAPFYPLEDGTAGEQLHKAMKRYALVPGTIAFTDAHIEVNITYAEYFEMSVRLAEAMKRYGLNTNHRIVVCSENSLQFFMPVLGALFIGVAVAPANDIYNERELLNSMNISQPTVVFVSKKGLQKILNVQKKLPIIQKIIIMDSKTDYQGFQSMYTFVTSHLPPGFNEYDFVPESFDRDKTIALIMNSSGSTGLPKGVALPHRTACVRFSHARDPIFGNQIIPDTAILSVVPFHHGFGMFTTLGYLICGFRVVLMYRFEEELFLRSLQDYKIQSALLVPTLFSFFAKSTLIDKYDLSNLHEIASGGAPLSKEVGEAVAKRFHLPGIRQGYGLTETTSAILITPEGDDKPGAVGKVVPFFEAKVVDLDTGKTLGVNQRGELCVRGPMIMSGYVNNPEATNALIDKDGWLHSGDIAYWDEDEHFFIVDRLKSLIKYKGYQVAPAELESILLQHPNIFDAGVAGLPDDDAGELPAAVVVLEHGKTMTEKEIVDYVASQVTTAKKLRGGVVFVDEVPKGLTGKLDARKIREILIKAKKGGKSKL
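System: luciferase plus luciferin reagent, cell-free; medium: PBS as buffer for the ATP substrate; dosing: test compounds dosed from 2 mM stocks in 100% DMSO; timing: 10 min post-reagent at room temperature; measured by: luminescence measurement of luciferase light output; evaluation: luciferase activation, seen as luminescence increase over controls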
APP 5'UTR act – APP 5'UTR luciferase reporter activation; SH-SY5Y APP 5'UTR luciferase reporter, luminescence; zero percent = DMSO vehicle wells; activation, % at 2 µM; 1% of 190,000 active;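 active = activation above a set limit, based on mean plus 3 SD of controls, cut at about 140% in these data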
FLuc inh counter – Photinus pyralis luciferase inhibition counter-screen; P08659; ATPLite firefly luciferase biochemical luminescence, 10 min; inhibition, % at 10 µM; 1.5% of 200,000 active; AID 1006;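 active = inhibition above about 50% when tested at 10 µM, limit read from the data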
STAT1 activ conf – confirmation of STAT1 signaling activators | shares compounds with STAT1 activator | NIH 3T3 STAT1-luciferase reporter, IFN-gamma potentiation, luminescence; 100% = IFN-gamma EC80 alone, no compound | activation (% of control), % at 5.7 µM | 97% of 1,200 active | AID 1262;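 active = activation above a set limit carried over from the earlier primary STAT1 screen, cut at about 140% in these data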;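 note: simple ratio to median IFN-gamma plus DMSO wells so 0% means no light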
NFkB act – activates NF-kappaB, counter-screen to STAT1 activators. shares compounds with STAT1 activator. HEK293T NF-kB luciferase reporter, TNF-alpha stimulated, luminescence; 100% = TNF-alpha with vehicle only. activation (% of control), % at 5.7 µM. 43% of 1,200 active;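 active = activation above the mean of solvent-only control wells plus 3 SD, set per campaign, cut at about 130% in these data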;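 note: TNF-alpha given at a submaximal dose yielding about 80% of full reporter signal; values are well signal over median control so 100% means no change and 0% no light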
STAT3 act 2 – activates human STAT3, counter-screen to STAT1 activators. AID 1316. activation (% of control), % at 5.7 µM. 46% of 1,200 active. shares compounds with STAT1 activator. U3A cells STAT3-luciferase reporter, IL-6, luminescence; cells lack STAT1; 100 = IL-6 alone, no compound effect;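 active = activation above the solvent-only control well mean plus 3 SD, set per plate batch, cut at about 110% in these data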;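 note: 0% = no luminescence and 100% = median IL-6 plus DMSO wells; higher means more STAT3 reporter activation so hits are non-selective activators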
* = called active by the depositor; · = not tested or not shown. Sampled rows, rich in hits. Any-hit rate of the full collection: about 4.1%.

SMILES	NF-kB expr up	STAT1 activator	FLuc act counter	APP 5'UTR act	FLuc inh counter	STAT1 activ conf	NFkB act	STAT3 act 2
Cc1ccc(/C(N)=N/OC(=O)c2ccc3c(c2)OCO3)cc1	5*	156*	0.2	142*	78*	186*	136*	105
O=[N+]([O-])c1cccnc1NCCc1ccccc1	2.3	151*	1	76	2	163*	129	117*
Cc1ccc(NC(=O)c2cc3c(s2)CCCC3)cc1	8.8*	160*	0.6	119	42	203*	154*	105
Oc1ccc(-c2csc(-c3ccccc3)n2)cc1O	6.3*	151*	0.9	53	7	166*	109	106
Cc1noc(NS(=O)(=O)c2ccc(N/C=C/C(=O)c3ccc4c(c3)OCO4)cc2)c1C	1.3	116	0.7	-5	31	·	·	·
Cc1ccc(NC(=O)c2scc3c2CCCC3)cc1	9.5*	155*	0.2	195*	75*	252*	126	102
CCOC(=O)C1(Cc2ccccc2Cl)CCN(C(=O)CN2CCOC2=O)CC1	·	160*	1	69	-4	172*	142*	117*
O=C(c1ccc(-c2cccc(Cl)c2Cl)o1)N1CCOCC1	4.5*	162*	0.7	108	29	201*	143*	115*
COC(=O)c1ccc(OC(=O)c2ccccc2F)cc1	1.1	101	0.9	4	13	·	·	·
Fc1ccccc1NC(=S)N1CCCCC1	0.99	105	1	5	0	·	·	·
CCOC(=O)c1ccc(NC(=O)Nc2ncccc2C)cc1	0.95	123	0.5	50	49	·	·	·
CCN(CC)c1ccc(NC(=O)/C=C\c2ccccc2Cl)cc1	1.6	122	0.6	15	38	·	·	·
NC(=S)Cc1nc2n(n1)Cc1ccccc1-2	0.84	105	1	10	-3	·	·	·
CCn1c(C)csc1=NC(=O)c1ccccc1	1.3	101	0.9	20	13	·	·	·
O=C(c1ccccc1)c1ncc(C(F)(F)F)cc1Cl	0.98	101	1	1	-3	·	·	·
C=CS(=O)(=O)c1ccc(Oc2ccc(S(=O)(=O)C=C)cc2)cc1	0.99	323*	1	-90	-2	189*	79	114*
CC1=CC(c2ccccc2)=Nc2ccc(C)cc2N1	5.4*	165*	0.6	182*	45	202*	130	131*
c1ccc(N2CCN(c3nc4cc5c(cc4s3)OCCO5)CC2)cc1	2.1	158*	0.8	49	16	190*	125	85
CC(=O)Nc1cccc(/C(C)=N/Nc2nc3ccccc3s2)c1	1.1	198*	0.9	160*	5	200*	139*	122*
CCC(=O)Nc1cccc(NC(=S)NC(=O)c2cc3ccccc3o2)c1	0.99	157*	0.7	153*	28	235*	122	111*
CCN(CC)c1ccc(NC(=O)c2cc(Cl)ccc2OC)cc1	0.8	95	1	-3	3	·	·	·
CCN(CC)C(=S)SCC(=O)c1c(C)[nH]c2ccccc12	1	106	1	-3	4	·	·	·
CCCCN(C)CCNC(=O)CCNC(=O)Cn1ccc2ccccc2c1=O	0.92	103	1.1	-28	-6	·	·	·
Cc1ncsc1C(=O)Nc1nc2c(s1)CC(C)CC2 (stereo not drawn)	4.6*	152*	0.4	121	58*	179*	123	100
Cc1ccc2[nH]c(-c3cccc(N)c3)cc2c1	3.3	183*	0.8	152*	16	213*	146*	104
SMILES	NF-kB expr up	STAT1 activator	FLuc act counter	APP 5'UTR act	FLuc inh counter	STAT1 activ conf	NFkB act	STAT3 act 2
CCC(C)(C)C1CCc2c(sc(NC(=O)c3cccs3)c2C(N)=O)C1 (stereo not drawn)	1.2	85	0.9	20	10	·	·	·
C/C(=N\Nc1nc(N2CCOCC2)nc(N2CCOCC2)n1)c1cccs1	0.72	101	1	-3	-2	·	·	·
OCc1cn(-c2ccccc2)nc1-c1cc2ccccc2o1	9.7*	167*	0.7	86	29	213*	139*	107
Cc1ccc(Nc2nc3ccccc3s2)cc1	1.3	192*	0.5	115	50	259*	137*	108
Cc1nc2cc(NC(=O)Nc3ccc(Br)cc3)ccc2o1	2.9	162*	0.6	154*	43	209*	135*	103
COC(=O)c1sc(NC(=O)c2cc3c(s2)CCCC3)nc1C	5.7*	155*	0.7	89	29	202*	127	111*
O=C(COC(=O)c1ccccc1NC(=O)C1CC1)c1ccc2c(c1)OCCO2	0.59	159*	0.3	38	72*	170*	105	101
CCOc1ccc(/C=N/NC(=O)c2ccc(Cn3cc([N+](=O)[O-])cn3)o2)cc1	1.5	114	0.5	16	50	·	·	·
Cc1occc1-c1nc(-c2ccncc2)no1	1.2	105	1	-7	4	·	·	·
CC(C)CC(=O)Nc1ccc2c(c1)oc1ccccc12	6.1*	152*	0.5	173*	49	190*	134*	106
COc1ccccc1/C(O)=C(\C#N)c1nc2ccccc2[nH]1	0.9	96	1	9	1	·	·	·
CCOC(=O)c1sc(NC(=O)c2ccc(C)s2)cc1C	3	175*	0.4	172*	62*	193*	138*	95
COC(=O)CSc1nc2cc(C)ccc2cc1C#N	6.3*	156*	1	138*	-1	224*	142*	106
O=S(=O)(CCc1nc2ccccc2[nH]1)c1ccc(Cl)cc1	1.3	107	1	-2	-4	·	·	·
CCCCNc1ncnc2c1cnn2-c1ccc(Cl)cc1	7.2*	158*	0.8	-33	17	249*	140*	106
COc1ccc(-c2nc3ccccc3s2)cc1NC(C)=O	2.4	173*	0.8	154*	19	195*	130	119*
CCOC(=O)c1ccc(OS(=O)(=O)c2ccccc2)c(OC)c1	3.8*	174*	1	114	3	185*	141*	123*
